Source: ChEMBL document CHEMBL1150285, “Combination of non-natural D-amino acid derivatives and allophenylnorstatine-dimethylthioproline scaffold in HIV protease inhibitors have high efficacy in mutant HIV” (J Med Chem, 2008)
Blank lines part the entries; values can stand above or below the compound they belong to.

Columns and labels:
[1] = tested on: Human immunodeficiency virus 1; assay: Antiviral activity against HIV1 3B in presence of 10% fetal calf serum and alpha1 acid glycoprotein; type: functional, organism-based; settings: Human immunodeficiency virus 1, 3B
[2] = Cytotoxicity against human MT4 cells by MTT assay; type: cell-based
[3] = tested on: Human immunodeficiency virus 1; assay: Antiviral activity against HIV1 3B in human MT4 cells assessed as inhibition of viral-induced cytopathic effect by MTT method; type: functional, organism-based; settings: Human immunodeficiency virus 1, 3B
Protease = Protease (Human immunodeficiency virus 1, UniProt Q9YQ12); assay: Inhibition of HIV1 protease
Procedure, shortened: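 HIV-1 protease (2 µg/mL stock in pH 5.5 acetate buffer) was mixed with test compound (10 nM solution in DMSO) in MES-NaOH buffer, pH 5.5, containing DTT, EDTA and NaCl. The mixture was preincubated 5 min at 37 °C, then started with substrate H-Lys-Ala-Arg-Val-Tyr*Phe(p-NO₂)-Glu-Ala-Nle-NH₂. After 60 min at 37 °C, the reaction was stopped with 1N HCl.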

[4] = tested on: Human immunodeficiency virus 1; assay: microbe, parasite or virus in culture; type: functional, organism-based; settings: Human immunodeficiency virus 1, NL432
[5] = target: Protease (Human immunodeficiency virus 1) (UniProt Q9YQ12); settings: at 1 nM
[6] = tested on: Human immunodeficiency virus 1; assay: Ratio of EC50 for nelfinavir-resistant HIV1 NL432 to EC50 for wild-type HIV1 NL432; type: functional
[7] = Selectivity index, ratio of CC50 for human MT4 cells to EC50 for HIV1 3B; settings: MT4 cells
[8] = tested on: Human immunodeficiency virus 1; assay: Antiviral activity against nelfinavir-resistant HIV1 NL432; type: functional, organism-based; settings: Human immunodeficiency virus 1, NL432
[9] = tested on: Human immunodeficiency virus 1; assay: Antiviral activity against HIV1 3B in presence of 10% fetal calf serum; type: functional, organism-based; settings: Human immunodeficiency virus 1, 3B
[10] = tested on: Human immunodeficiency virus 1; assay: Antiviral activity against wild type HIV1 NL432; type: functional, organism-based; settings: Human immunodeficiency virus 1, NL432
[11] = tested on: Human immunodeficiency virus 1; assay: microbe, parasite or virus in culture; type: functional, organism-based; settings: Human immunodeficiency virus 1, NL432; remark: listed apart in the source

Protease (Human immunodeficiency virus 1), sequence (Q9YQ12 as listed by the source): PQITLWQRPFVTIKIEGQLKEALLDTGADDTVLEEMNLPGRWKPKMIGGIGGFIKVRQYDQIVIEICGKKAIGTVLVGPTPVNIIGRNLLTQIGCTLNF
Protease, sequence (Q9YQ12 whole entry): as the sequence (Q9YQ12 as listed by the source) above

SMILES: CC(=O)N[C@H](COCc1ccccc1)C(=O)N[C@@H](Cc1ccccc1)[C@H](O)C(=O)N1CSC(C)(C)[C@H]1C(=O)NCc1ccccc1C
EC50 [1]: 278 nM
CC50 [2]: > 30000 nM
EC50 [3]: 21 nM
IC50 (Protease): 0.39 nM
EC50 [4]: 44 nM
inhibition [5]: 64%
Ratio EC50 [6]: 0.28
selectivity ratio [7]: > 1400
EC50 [8]: 6.5 nM
EC50 [9]: 20 nM
EC50 [10]: 23 nM
EC50 [11]: 77 nM

SMILES: Cc1ccccc1CNC(=O)[C@H]1N(C(=O)[C@@H](O)[C@H](Cc2ccccc2)NC(=O)[C@@H](COCc2ccccc2)NS(C)(=O)=O)CSC1(C)C
EC50 [1]: 90 nM
CC50 [2]: 17000 nM
EC50 [3]: 20 nM
IC50 (Protease): 0.56 nM
EC50 [4]: 92 nM
inhibition [5]: 59%
Ratio EC50 [6]: 0.1
selectivity ratio [7]: 850
EC50 [8]: 2.3 nM
EC50 [9]: 20 nM
EC50 [10]: 22 nM
EC50 [11]: 90 nM

SMILES: COc1ccc(CSC[C@@H](NS(C)(=O)=O)C(=O)N[C@@H](Cc2ccccc2)[C@H](O)C(=O)N2CSC(C)(C)[C@H]2C(=O)NCc2ccccc2C)cc1
EC50 [1]: 94 nM
CC50 [2]: 10000 nM
EC50 [3]: 9.3 nM
IC50 (Protease): 0.26 nM
EC50 [4]: 23 nM
inhibition [5]: 77%
Ratio EC50 [6]: 0.04
selectivity ratio [7]: 1100
EC50 [8]: 0.67 nM
EC50 [9]: 9.4 nM
EC50 [10]: 16 nM
EC50 [11]: 20 nM

IC50 (Protease): 0.083 nM
inhibition [5]: 97%
SMILES: Cc1ccccc1CNC(=O)[C@H]1N(C(=O)[C@@H](O)[C@H](Cc2ccccc2)NC(=O)[C@@H](CS(=O)(=O)c2cccc3ccccc23)NS(C)(=O)=O)CSC1(C)C
CC50 [2]: 19000 nM
EC50 [3]: 61 nM
selectivity ratio [7]: 310

SMILES: CC(=O)N[C@H](CS(=O)(=O)c1ccc(Cl)cc1)C(=O)N[C@@H](Cc1ccccc1)[C@H](O)C(=O)N1CSC(C)(C)[C@H]1C(=O)NCc1ccccc1C
EC50 [1]: 1270 nM
CC50 [2]: 18000 nM
EC50 [3]: 47 nM
IC50 (Protease): 0.22 nM
EC50 [4]: 19 nM
inhibition [5]: 80%
Ratio EC50 [6]: 0.11
selectivity ratio [7]: 380
EC50 [8]: 9.6 nM
EC50 [9]: 27 nM
EC50 [10]: 88 nM
EC50 [11]: 44 nM

SMILES: COc1ccc(CSC[C@@H](NC(C)=O)C(=O)N[C@@H](Cc2ccccc2)[C@H](O)C(=O)N2CSC(C)(C)[C@H]2C(=O)NCc2ccccc2C)cc1
EC50 [1]: 89 nM
IC50 (Protease): 0.18 nM
inhibition [5]: 87%
Ratio EC50 [6]: 0.14
selectivity ratio [7]: 1300
